By Kd is commonly meant the concentration at which binding is half-saturated. As a reminder, the IC50 is the concentration that gives 50% inhibition. Read a low IC50 as greater potency in that assay.

Consider six compounds from ChEMBL document CHEMBL1932952, “Synthesis and biochemical analysis of 2,2,3,3,4,4,5,5,6,6,7,7-dodecafluoro-N-hydroxy-octanediamides as inhibitors of human histone deacetylases” (Bioorg Med Chem, 2012).

The target of assay [1] is T1, Protein deacetylase HDAC6 (Homo sapiens, UniProt Q9UBN7).
T1 sequence (Q9UBN7 whole entry): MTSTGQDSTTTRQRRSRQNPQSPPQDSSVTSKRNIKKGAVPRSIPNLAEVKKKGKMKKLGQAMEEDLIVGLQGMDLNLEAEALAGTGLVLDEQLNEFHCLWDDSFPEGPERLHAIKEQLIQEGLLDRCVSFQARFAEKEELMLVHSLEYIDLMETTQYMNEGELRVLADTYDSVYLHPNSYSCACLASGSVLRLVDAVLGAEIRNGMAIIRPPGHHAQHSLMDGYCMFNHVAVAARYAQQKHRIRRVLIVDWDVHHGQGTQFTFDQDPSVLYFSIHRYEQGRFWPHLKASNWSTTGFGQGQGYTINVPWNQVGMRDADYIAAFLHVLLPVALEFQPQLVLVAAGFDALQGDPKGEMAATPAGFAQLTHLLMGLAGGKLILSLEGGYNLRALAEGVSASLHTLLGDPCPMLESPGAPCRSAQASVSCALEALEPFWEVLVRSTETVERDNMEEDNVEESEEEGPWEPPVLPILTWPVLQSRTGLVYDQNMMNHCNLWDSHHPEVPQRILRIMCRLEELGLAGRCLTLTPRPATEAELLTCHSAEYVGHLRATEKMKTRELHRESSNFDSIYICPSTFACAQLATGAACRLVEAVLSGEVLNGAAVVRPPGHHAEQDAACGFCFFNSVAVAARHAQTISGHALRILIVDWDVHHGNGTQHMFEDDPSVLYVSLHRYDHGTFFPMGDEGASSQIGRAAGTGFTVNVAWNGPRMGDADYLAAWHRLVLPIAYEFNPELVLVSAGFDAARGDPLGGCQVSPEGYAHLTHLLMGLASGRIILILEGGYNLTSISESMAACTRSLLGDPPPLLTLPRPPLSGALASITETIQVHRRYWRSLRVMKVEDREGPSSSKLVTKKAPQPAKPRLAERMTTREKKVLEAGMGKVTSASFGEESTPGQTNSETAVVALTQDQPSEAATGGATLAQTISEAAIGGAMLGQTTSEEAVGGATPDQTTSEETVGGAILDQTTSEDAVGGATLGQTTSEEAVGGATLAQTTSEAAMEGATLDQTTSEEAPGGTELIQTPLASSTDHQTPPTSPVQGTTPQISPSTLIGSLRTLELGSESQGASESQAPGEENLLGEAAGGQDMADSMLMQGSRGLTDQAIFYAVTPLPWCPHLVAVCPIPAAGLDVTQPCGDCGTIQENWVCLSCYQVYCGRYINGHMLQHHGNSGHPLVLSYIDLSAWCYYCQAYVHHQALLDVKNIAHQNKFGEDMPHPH
As to the kind of experiment: Inhibition of recombinant human HDAC6 using Boc-L-Lys(acetyl)-MCA as substrate by fluorogenic enzymatic assay.

Assay [2] addresses Histone deacetylase. As to the kind of experiment: Inhibition of HDAC in human K562 cells using Boc-L-Lys(acetyl)-MCA as substrate by fluorogenic cellular assay. Type of assay: cell-based. The essentials:
(§1)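 K562 cells were grown in RPMI with 10% FCS, L-glutamine and gentamycin, then pelleted. Lysis in 50 mM Tris–HCl pH 8.5, 1 M NaCl, 1 mM MgCl₂, Triton X-100 (up to 5× pellet volume), 2 h at 37 °C. The diluted lysate replaces recombinant enzyme in the two-step fluorogenic trypsin-coupled assay with substrate at 20 µM final. Read-out is AMC fluorescence (ex 390, em 460 nm), giving IC50.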

The target of assay [3] is T2, Histone deacetylase-like amidohydrolase (Alcaligenes sp. (strain DSM 11172) (Bordetella sp. (strain FB188)), UniProt Q70I53).
T2 sequence (Q70I53 whole entry): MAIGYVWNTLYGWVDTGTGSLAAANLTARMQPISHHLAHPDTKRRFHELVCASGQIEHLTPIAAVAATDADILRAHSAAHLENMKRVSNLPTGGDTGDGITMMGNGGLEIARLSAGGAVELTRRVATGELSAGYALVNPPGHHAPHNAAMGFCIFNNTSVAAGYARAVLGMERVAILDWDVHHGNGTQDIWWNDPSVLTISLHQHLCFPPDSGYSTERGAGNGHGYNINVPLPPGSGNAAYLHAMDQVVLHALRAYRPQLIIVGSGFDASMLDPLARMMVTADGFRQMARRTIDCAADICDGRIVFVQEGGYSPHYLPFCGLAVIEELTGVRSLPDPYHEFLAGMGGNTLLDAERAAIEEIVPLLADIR
Description: Inhibition of Bordetella FB188 HDAH using Boc-L-Lys(acetyl)-MCA as substrate by fluorogenic enzymatic assay.

Assay [4] deals with Histone deacetylase 1 (Homo sapiens, UniProt Q13547). Description: Inhibition of recombinant human HDAC1 using Boc-L-Lys(acetyl)-MCA as substrate by fluorogenic enzymatic assay.
Histone deacetylase 1, sequence (Q13547 whole entry): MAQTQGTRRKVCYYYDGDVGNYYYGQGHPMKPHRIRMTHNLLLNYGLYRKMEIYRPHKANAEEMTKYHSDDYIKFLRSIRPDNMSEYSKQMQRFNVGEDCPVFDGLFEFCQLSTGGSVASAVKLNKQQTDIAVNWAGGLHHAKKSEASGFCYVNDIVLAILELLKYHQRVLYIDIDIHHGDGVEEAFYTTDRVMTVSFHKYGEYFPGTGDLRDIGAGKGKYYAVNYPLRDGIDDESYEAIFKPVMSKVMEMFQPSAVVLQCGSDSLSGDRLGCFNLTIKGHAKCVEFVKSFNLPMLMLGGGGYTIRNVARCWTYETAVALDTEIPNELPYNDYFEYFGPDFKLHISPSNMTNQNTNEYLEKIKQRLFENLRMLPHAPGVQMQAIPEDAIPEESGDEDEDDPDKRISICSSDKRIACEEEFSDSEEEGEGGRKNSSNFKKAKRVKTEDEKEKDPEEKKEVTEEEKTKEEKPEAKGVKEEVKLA
The target in assay [5] is Histone deacetylase. As to the kind of experiment: Inhibition of HDAC in human K562 cells using Boc-L-Lys(trifluoroacetyl)-MCA as substrate by fluorogenic cellular assay. In kind it is cell-based. The essentials:
as §1

In assay [6] the target is T3, Histone deacetylase 8 (Homo sapiens, UniProt Q9BY41).
T3 sequence (Q9BY41 whole entry): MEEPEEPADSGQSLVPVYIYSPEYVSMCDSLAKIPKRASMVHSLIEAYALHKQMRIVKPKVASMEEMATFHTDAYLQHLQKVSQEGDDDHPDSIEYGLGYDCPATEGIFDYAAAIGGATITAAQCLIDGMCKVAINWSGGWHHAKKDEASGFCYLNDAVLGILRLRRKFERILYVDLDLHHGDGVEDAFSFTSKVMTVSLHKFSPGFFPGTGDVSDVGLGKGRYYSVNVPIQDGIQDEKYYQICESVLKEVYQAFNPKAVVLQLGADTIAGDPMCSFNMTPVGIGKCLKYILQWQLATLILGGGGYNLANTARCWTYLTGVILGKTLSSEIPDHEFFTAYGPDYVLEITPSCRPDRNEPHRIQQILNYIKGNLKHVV
As to the kind of experiment: Inhibition of recombinant human HDAC8 using Boc-L-Lys(trifluoroacetyl)-MCA as substrate by fluorogenic enzymatic assay.

Assay [7] concerns the target T4, Histone deacetylase 7 (Homo sapiens, UniProt Q8WUI4).
T4 sequence (Q8WUI4 whole entry): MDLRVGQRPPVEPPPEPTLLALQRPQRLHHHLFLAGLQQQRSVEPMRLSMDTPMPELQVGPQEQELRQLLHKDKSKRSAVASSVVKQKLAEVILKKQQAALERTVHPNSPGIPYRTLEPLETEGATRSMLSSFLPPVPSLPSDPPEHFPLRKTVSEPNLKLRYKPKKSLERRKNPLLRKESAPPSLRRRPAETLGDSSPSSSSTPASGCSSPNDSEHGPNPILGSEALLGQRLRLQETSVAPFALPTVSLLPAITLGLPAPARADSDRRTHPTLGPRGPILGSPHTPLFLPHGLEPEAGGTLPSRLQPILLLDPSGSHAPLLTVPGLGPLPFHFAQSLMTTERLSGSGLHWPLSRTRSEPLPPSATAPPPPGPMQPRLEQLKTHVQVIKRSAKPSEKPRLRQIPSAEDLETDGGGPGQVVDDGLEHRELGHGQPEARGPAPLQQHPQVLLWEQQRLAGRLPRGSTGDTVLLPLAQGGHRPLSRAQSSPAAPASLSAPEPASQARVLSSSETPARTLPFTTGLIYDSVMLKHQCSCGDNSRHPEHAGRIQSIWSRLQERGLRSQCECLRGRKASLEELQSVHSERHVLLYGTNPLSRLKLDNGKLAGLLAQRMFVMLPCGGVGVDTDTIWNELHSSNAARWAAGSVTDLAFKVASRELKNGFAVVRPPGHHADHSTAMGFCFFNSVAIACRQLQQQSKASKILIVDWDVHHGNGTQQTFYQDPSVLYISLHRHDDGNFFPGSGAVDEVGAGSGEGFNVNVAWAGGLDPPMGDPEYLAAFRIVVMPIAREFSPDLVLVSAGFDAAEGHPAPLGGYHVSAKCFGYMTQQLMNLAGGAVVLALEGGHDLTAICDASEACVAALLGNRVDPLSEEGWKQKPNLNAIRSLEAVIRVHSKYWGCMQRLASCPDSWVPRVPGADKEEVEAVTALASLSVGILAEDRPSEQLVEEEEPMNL
Description: Inhibition of recombinant human HDAC7 using Boc-L-Lys(trifluoroacetyl)-MCA as substrate by fluorogenic enzymatic assay.

In assay [8] the target is T5, Histone deacetylase 8 (Homo sapiens) (UniProt Q9BY41).
T5 sequence (whole entry): T3 sequence (Q9BY41 whole entry)
Description: Ratio of SAHA Kd to compound Kd for recombinant human HDAC8.

Assay [9] deals with T6, Histone deacetylase 7 (Homo sapiens) (UniProt Q8WUI4).
T6 sequence (whole entry): T4 sequence (Q8WUI4 whole entry)
As to the kind of experiment: Ratio of SAHA Kd to compound Kd for recombinant human HDAC7.

Take `O=C(NO)C(F)(F)C(F)(F)C(F)(F)C(F)(F)C(F)(F)C(F)(F)C(=O)Nc1ccccc1-c1ccccc1`: the dissociation constant (Kd) in [1] is 9.2 µM; in assay [3], 0.86 µM; in assay [4], 49 µM; in [6] it was 5.3 µM; in [7], 14 µM. Further, the IC50 in assay [2] and in [5] was above 50 µM throughout.

Take `O=C(NO)C(F)(F)C(F)(F)C(F)(F)C(F)(F)C(F)(F)C(F)(F)C(=O)Nc1nc(-c2ccccc2)cs1`: the Kd in [1] was found to be 5.4 µM; in assay [3], 2.2 µM; in assay [4] it was 2.6 µM; in assay [6], 1.5 µM; in assay [7] it was 1.4 µM. Also, the IC50 came out at 30 µM in assay [2] and 14 µM in assay [5]. The Ratio in [8] turned out to be 2; in assay [9], 25.

On to `CCc1cccc(NC(=O)C(F)(F)C(F)(F)C(F)(F)C(F)(F)C(F)(F)C(F)(F)C(=O)NO)c1`, for which the Kd stood at 1.3 µM in assay [1]; 0.19 µM in assay [3]; 16 µM in [4]; 13 µM in [6]; 3 µM in assay [7]. The IC50 in assay [2] was above 50 µM; in assay [5] it was 42 µM.

As for `Cc1ccc(NC(=O)C(F)(F)C(F)(F)C(F)(F)C(F)(F)C(F)(F)C(F)(F)C(=O)NO)cc1C`, the equilibrium dissociation constant (Kd) in assay [1] worked out at 24 µM; in assay [3], 0.26 µM; in [4], 24 µM; in assay [6], 14 µM; in [7], 3.3 µM. In addition, the IC50 in [2] and in assay [5] was above 50 µM each time.

On to `O=C(NO)C(F)(F)C(F)(F)C(F)(F)C(F)(F)C(F)(F)C(F)(F)C(=O)Nc1ccccc1`, for which the equilibrium dissociation constant (Kd) in assay [1] is 11 µM; in assay [3] it was 0.54 µM; in assay [4] it was 29 µM; in [6] it was 17 µM; in assay [7] it was 11 µM. In addition, the IC50 is above 50 µM in [2] and 49 µM in [5]. For the same compound, the Ratio in assay [9] is 3.

Turning to `CC(=O)Nc1ccc(NC(=O)C(F)(F)C(F)(F)C(F)(F)C(F)(F)C(F)(F)C(F)(F)C(=O)NO)cc1`, the Kd was found to be 9.2 µM in assay [1]; 1.3 µM in assay [3]; 18 µM in assay [4]; 36 µM in [6]; 13 µM in assay [7]. Moreover, the IC50 in assay [2] and in assay [5] was above 50 µM throughout.
